ChEMBL document CHEMBL3826910, “Discovery of 3-(5'-Substituted)-Benzimidazole-5-(1-(3,5-dichloropyridin-4-yl)ethoxy)-1H-indazoles as Potent Fibroblast Growth Factor Receptor Inhibitors: Design, Synthesis, and Biological Evaluation” (J Med Chem, 2016)
pIC50: −log10 of the molar value. The source made the active and inactive calls. No cut-off for these calls is given here.

How the values were obtained:
[1] = target: T1, Fibroblast growth factor receptor 2 (Homo sapiens, UniProt P21802); experiment: Inhibition of FGFR2 phosphorylation in human SNU15 cells at 0.1 to 10 nM after 2 hrs by Western blot method; type: cell-based
T1 sequence (P21802 22-821 limits assumed): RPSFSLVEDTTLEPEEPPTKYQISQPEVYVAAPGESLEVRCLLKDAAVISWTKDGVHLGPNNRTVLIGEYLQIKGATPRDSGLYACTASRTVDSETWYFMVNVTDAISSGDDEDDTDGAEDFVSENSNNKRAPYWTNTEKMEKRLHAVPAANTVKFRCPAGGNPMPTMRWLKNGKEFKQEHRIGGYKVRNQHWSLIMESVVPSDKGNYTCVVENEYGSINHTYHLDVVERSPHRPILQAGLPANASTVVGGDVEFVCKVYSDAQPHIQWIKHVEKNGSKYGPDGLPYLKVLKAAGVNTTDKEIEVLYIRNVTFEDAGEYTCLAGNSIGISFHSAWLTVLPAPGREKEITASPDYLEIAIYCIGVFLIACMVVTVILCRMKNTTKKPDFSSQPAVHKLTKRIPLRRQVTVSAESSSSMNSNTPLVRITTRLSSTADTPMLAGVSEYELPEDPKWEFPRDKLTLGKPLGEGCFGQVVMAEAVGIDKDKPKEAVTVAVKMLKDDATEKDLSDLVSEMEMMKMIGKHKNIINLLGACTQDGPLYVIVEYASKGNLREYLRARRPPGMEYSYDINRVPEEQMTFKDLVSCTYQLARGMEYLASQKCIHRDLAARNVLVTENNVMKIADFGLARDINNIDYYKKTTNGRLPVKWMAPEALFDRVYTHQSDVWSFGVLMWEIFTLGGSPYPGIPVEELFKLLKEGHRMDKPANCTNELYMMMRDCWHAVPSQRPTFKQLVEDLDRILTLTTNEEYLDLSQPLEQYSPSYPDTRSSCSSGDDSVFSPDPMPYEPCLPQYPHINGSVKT

[2] = target: Hepatocyte growth factor receptor (Homo sapiens, UniProt P08581); experiment: Inhibition of recombinant human c-Met using poly (Glu, Tyr) 4:1 as substrate after 60 mins by ELISA
How it was run: (§1)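 Purified recombinant kinases tested by ELISA on plates pre-coated with 20 µg/mL poly(Glu,Tyr) 4:1. Reaction run 60 min at 37 °C. Read-out: PY99 anti-phosphotyrosine antibody, HRP anti-mouse IgG and o-phenylenediamine/H2O2, with A490 measured. IC50 from inhibition curves, two independent experiments.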

[3] = Cmax in Sprague-Dawley rat at 5 mg/kg, po; type: ADME, organism-based; design: dose 5 mg/kg, route oral; conditions: in vivo
How it was run: (§2)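 Male SD rats (n = 3) dosed orally by gavage at 5 mg/kg as a suspension in 0.5% CMC-Na. Quantified by LC-MS/MS. An IV arm (1 mg/kg) was run in parallel.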

[4] = AUC (0 to infinity) in Sprague-Dawley rat at 5 mg/kg, po; type: ADME, organism-based; design: dose 5 mg/kg, route oral, time infinity; conditions: in vivo; how it was run: as §2
[5] = tested on: Mus musculus; experiment: Toxicity in nude mouse xenografted with human NCI-H1581 cells assessed as body weight loss at 2 to 10 mg/kg, po qd administered for 21 days measured during compound dosing; type: organism-based; conditions: in vivo, 504 h
How it was run: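 Female nude mice (4–6 weeks) housed under SPF conditions. NCI-H1581 tumours were first grown from 5 × 10^6 cells s.c., and 1.5 mm3 fragments were then transplanted s.c. into the right flank. At 115 mm3, mice were randomized and given vehicle or compound orally once daily for 21 days (2 or 10 mg/kg). Tumours were measured by caliper twice weekly, with TV = length × width²/2.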

[6] = target: Receptor tyrosine-protein kinase erbB-2 (Homo sapiens, UniProt P04626); experiment: Inhibition of recombinant human ErbB2 using poly (Glu, Tyr) 4:1 as substrate after 60 mins by ELISA; how it was run: as §1
[7] = target: T1, Fibroblast growth factor receptor 2; experiment: Inhibition of FGFR2 in human SNU15 cells assessed as reduction of ERK phosphorylation at 0.1 to 10 nM after 2 hrs by Western blot method; type: cell-based
[8] = target: T2, Fibroblast growth factor receptor 1 (Homo sapiens, UniProt P11362); experiment: Inhibition of recombinant human FGFR1 using poly (Glu, Tyr) 4:1 as substrate after 60 mins by ELISA
[9] = target: Ephrin type-A receptor 2 (Homo sapiens, UniProt P29317); experiment: Inhibition of recombinant human EPHA2 using poly (Glu, Tyr) 4:1 as substrate after 60 mins by ELISA; how it was run: as §1
Sequence of Ephrin type-A receptor 2 (P29317 whole entry): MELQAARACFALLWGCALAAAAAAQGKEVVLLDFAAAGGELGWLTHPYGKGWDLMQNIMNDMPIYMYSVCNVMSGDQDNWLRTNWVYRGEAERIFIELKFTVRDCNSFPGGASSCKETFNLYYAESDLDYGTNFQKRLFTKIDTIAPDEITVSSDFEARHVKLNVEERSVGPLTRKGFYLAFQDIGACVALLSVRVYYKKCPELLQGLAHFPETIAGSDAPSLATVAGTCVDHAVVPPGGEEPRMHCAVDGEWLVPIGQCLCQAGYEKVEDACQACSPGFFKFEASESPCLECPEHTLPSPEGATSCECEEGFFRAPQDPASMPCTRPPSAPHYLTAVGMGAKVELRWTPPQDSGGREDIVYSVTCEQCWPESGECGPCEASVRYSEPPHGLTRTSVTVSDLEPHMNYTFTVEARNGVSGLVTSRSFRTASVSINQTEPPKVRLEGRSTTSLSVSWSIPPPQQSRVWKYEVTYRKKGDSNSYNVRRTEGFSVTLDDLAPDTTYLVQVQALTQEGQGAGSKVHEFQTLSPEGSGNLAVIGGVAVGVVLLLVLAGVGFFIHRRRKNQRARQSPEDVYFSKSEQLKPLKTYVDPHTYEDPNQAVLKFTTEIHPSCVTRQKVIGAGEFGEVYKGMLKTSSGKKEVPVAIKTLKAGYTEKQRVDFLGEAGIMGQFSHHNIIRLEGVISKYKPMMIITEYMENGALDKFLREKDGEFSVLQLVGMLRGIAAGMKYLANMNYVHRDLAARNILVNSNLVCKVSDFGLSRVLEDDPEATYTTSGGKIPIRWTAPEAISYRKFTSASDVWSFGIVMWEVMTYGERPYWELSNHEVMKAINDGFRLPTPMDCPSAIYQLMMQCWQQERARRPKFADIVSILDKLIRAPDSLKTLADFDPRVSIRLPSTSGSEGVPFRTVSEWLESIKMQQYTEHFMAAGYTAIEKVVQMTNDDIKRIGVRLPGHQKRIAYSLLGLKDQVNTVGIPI

[10] = target: Proto-oncogene tyrosine-protein kinase receptor Ret (Homo sapiens, UniProt P07949); experiment: Inhibition of recombinant human RET using poly (Glu, Tyr) 4:1 as substrate after 60 mins by ELISA; how it was run: as §1
[11] = target: Bcr/Abl fusion protein (Homo sapiens, UniProt P00519); experiment: Inhibition of recombinant human Bcr-Abl using poly (Glu, Tyr) 4:1 as substrate after 60 mins by ELISA; type: protein assay; how it was run: as §1
Sequence of Bcr/Abl fusion protein (P00519 whole entry, the tested form may be a part): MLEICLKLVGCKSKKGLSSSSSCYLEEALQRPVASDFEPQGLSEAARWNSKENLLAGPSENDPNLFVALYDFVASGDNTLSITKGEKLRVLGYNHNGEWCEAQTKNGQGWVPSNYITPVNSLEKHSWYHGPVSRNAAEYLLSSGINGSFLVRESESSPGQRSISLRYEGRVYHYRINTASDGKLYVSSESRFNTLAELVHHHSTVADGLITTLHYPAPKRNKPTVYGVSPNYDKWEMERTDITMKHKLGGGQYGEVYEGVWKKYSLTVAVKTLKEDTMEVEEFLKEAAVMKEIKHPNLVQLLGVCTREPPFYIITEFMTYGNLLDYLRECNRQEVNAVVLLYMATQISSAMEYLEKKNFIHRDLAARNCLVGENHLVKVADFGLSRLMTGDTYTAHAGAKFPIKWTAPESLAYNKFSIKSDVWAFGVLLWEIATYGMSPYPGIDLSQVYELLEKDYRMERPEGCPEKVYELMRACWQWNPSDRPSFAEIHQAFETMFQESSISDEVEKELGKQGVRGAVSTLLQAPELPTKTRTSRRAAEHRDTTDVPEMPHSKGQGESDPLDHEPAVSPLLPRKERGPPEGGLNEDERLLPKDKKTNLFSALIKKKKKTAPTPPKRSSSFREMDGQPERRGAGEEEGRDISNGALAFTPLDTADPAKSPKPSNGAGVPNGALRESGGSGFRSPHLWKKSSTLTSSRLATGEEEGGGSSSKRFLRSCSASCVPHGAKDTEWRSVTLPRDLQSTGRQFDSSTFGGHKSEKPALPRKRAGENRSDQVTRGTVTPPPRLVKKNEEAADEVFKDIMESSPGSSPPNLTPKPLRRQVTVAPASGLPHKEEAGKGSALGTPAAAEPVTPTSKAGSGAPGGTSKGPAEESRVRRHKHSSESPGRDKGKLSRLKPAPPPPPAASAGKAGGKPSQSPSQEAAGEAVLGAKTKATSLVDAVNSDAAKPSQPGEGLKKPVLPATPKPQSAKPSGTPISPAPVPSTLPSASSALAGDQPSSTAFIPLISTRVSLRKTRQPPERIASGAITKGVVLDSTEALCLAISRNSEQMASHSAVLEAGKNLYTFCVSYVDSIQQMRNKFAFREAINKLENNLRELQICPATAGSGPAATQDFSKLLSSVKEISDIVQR
Sequence of Bcr/Abl fusion protein (P11274 whole entry, further chain, the tested form may be a part): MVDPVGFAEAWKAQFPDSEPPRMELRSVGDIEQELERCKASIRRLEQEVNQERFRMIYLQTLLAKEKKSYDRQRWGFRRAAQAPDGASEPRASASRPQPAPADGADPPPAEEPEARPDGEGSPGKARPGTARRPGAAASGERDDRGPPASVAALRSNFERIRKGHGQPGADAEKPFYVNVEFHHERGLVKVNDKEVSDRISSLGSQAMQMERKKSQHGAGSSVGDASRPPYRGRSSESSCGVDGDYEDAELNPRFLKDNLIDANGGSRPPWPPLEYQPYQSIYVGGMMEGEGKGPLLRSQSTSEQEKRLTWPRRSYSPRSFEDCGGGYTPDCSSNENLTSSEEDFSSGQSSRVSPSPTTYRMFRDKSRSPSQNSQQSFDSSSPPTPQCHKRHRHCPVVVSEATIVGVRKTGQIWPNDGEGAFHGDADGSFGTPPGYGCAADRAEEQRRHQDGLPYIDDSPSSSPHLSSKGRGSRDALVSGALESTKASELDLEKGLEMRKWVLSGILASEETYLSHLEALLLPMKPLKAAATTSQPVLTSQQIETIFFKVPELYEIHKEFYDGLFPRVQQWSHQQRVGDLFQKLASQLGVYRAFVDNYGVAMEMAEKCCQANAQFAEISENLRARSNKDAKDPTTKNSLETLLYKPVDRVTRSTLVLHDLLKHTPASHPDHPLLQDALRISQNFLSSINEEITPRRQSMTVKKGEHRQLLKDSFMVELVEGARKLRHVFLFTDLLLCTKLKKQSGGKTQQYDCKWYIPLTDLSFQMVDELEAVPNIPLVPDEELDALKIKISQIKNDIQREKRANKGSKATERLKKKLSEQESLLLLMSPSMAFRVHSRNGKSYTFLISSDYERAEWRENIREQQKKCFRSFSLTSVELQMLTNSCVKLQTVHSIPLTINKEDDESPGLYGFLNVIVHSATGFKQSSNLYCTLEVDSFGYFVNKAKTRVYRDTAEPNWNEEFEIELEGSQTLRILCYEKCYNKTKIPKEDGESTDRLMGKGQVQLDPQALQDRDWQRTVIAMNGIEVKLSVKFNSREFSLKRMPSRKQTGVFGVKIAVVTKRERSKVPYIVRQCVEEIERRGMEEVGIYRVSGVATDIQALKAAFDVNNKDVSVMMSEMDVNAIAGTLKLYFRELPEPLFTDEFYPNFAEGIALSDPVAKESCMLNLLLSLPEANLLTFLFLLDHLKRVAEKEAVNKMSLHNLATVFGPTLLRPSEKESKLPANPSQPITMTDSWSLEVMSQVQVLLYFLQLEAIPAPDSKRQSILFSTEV

[12] = target: T2, Fibroblast growth factor receptor 1; experiment: Inhibition of FGFR1 in human KG1 cells assessed as reduction of ERK phosphorylation at 0.1 to 10 nM after 2 hrs by Western blot method; type: cell-based; conditions: KG-1
How it was run: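 KG-1 cells treated at indicated concentrations for 2 h, then lysed in 1× SDS sample buffer. Lysates run on 10% SDS-PAGE, transferred to nitrocellulose, and probed for phospho-FGFR, PLCγ and Erk. Detection by enhanced chemiluminescence.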

[13] = cells; conditions: Homo sapiens, RT-112, 72 h
[14] = cells; conditions: Homo sapiens, KG-1, 72 h
[15] = target: Fibroblast growth factor receptor 3 (Homo sapiens, UniProt P22607); experiment: Inhibition of recombinant human FGFR3 using poly (Glu, Tyr) 4:1 as substrate after 60 mins by ELISA; how it was run: as §1
Sequence of Fibroblast growth factor receptor 3 (P22607 whole entry): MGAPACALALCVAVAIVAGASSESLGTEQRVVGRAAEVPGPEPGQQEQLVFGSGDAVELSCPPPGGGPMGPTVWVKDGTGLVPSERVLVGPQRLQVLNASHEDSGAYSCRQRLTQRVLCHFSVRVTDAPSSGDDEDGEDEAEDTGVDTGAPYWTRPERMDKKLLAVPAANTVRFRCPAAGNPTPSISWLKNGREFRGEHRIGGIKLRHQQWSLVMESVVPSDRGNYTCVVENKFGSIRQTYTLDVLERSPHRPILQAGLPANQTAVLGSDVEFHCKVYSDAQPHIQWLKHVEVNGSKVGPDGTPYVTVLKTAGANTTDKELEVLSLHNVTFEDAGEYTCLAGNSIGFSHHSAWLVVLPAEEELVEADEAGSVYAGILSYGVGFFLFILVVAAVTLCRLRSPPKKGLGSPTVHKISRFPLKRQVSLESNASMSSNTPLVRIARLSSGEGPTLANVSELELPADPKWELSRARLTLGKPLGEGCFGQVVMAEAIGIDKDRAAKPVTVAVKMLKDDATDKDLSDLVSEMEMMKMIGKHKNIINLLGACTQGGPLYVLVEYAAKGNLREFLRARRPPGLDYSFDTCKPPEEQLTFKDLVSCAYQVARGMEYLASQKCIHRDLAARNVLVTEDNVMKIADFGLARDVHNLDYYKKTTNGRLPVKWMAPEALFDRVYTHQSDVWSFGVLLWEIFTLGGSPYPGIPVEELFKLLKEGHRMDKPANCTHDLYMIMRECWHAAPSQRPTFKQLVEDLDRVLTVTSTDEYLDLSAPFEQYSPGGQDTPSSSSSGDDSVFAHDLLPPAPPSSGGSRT

[16] = Oral bioavailability in Sprague-Dawley rat at 5 mg/kg; type: ADME, organism-based; conditions: in vivo; how it was run: as §2
[17] = Tmax in Sprague-Dawley rat at 5 mg/kg, po; type: ADME, organism-based; conditions: in vivo; how it was run: as §2

inhibition [1]: Active | pIC50 [2]: < 7.00 | Cmax [3]: 97.2 ng/mL | AUC(0-inf) [4]: 799 ng·h/mL | pIC50 [6]: < 6.00 | inhibition [7]: Active | pIC50 [8]: 9.05 | pIC50 [9]: < 7.00 | pIC50 [10]: < 7.00 | pIC50 [11]: < 7.00 | inhibition [12]: Active | pIC50 [13]: > 10.00 | pIC50 [14]: > 10.00 | pIC50 [15]: 8.70 | bioavailability [16]: 33% | Tmax [17]: 4 h
Compound: C[C@@H](Oc1ccc2[nH]nc(-c3nc4cc(N5CCN(C)CC5)ccc4[nH]3)c2c1)c1c(Cl)cncc1Cl
Activity [5]: Non-toxic
